Measurements published in EPA's CvTdb concentration-time database.

Columns and labels:
human = assay: concentration in blood after dosing; negative times count back from the end of exposure; details: dosed: trichloroethylene, 100 ppm, inhalation, duration: 4 hr, person
Procedure, shortened: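 Sampling and analytical methods are those of each source and frequently went unreported. The concentration-versus-time and amount-versus-time points were compiled from published in vivo toxicokinetic studies and two structured collections. Most were digitised from plot screenshots with WebPlotDigitizer, with others copied from tables, in the reported units.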

rat [1] = assay: concentration in blood after dosing; negative times count back from the end of exposure; details: inhalation, male
Rat [2] = assay: concentration in plasma after dosing; details: dosed: 2-Hydroxy-4-methoxybenzophenone, oral, F344

OCC(Cl)(Cl)Cl [trichloroethanol (free)]
human
Details	concentration in blood [ng/mL]
0.2566 h	2040
0.515 h	2000
1.032 h	1910
1.986 h	1740
3.954 h	1400
5.921 h	1180
7.947 h	1070
9.954 h	944
11.96 h	896
13.99 h	727
15.97 h	577
18 h	459

human, during exposure
Details	concentration in blood [ng/mL]
-5 s	2030
-3.524 h	172
-2.99 h	481
-2.021 h	1060
-0.9915 h	1570

rat [1], dosed: trichloroethylene, 50 ppm, duration: 4 hr, Sprague Dawley
Details	concentration in blood [ng/mL]
0.1729 h	1250
0.1865 h	2020
0.2651 h	1140
0.2753 h	828
0.3836 h	2260
0.4311 h	1340
0.5027 h	1180
0.594 h	829
0.9111 h	1110
0.9517 h	1010
1.022 h	1130
1.11 h	898
1.769 h	955
1.908 h	1010
2.006 h	889
3.915 h	1650
3.921 h	897
4.003 h	757
5.934 h	757
5.937 h	703
5.949 h	1380
5.978 h	655
7.942 h	1260
7.97 h	667
7.992 h	595
9.919 h	656
9.986 h	538
10.01 h	509
10.11 h	1120
11.91 h	627
11.95 h	1030
11.98 h	546
12.02 h	481
13.9 h	557
13.93 h	469
13.94 h	1040
13.99 h	534
15.9 h	507
15.93 h	893
15.95 h	448
17.94 h	348
17.96 h	350
41 s	978
86 s	1200

rat [1], dosed: trichloroethylene, 50 ppm, duration: 4 hr, Sprague Dawley, during exposure
Details	concentration in blood [ng/mL]
-169 s	1350
-3.506 h	437
-3.433 h	315
-3.408 h	626
-3.033 h	1060
-3.009 h	547
-3 h	486
-2.975 h	327
-2.015 h	830
-2.001 h	1560
-1.996 h	845
-1.989 h	628
-1.021 h	1080
-1.008 h	1890
-0.9983 h	790
-0.9843 h	968
-0.032 h	1940

O=C(c1ccccc1)c1ccc(O)cc1O [2,4-Dihydroxybenzophenone]
concentration in plasma [ng/mL], Rat [2]
Details	0.25 h	0.5 h	2.5 min	3 h	4 h	5 h	6 h	10 h	10 min	12 h
100 mg/kg, Female	174	145	64.3	82.3	54.2	60.3	–	–	200	–
100 mg/kg, Male	52.2	114	–	38.2	65.6	55.8	–	–	31	–
250 mg/kg, Female	410	658	–	166	157	–	–	89.8	57.2	–
250 mg/kg, Male	109	218	–	114	92.3	–	–	91.7	39.4	–
500 mg/kg, Female	287	688	–	–	296	–	–	242	178	185
500 mg/kg, Male	180	192	–	–	233	–	171	–	2430	246

C=C(Cl)Cl [1,1-dichloroethylene]
rat [1], dosed: 1,1-dichloroethylene, duration: 3 hr, Sprague-Dawley
Details	concentration in blood [ng/mL]
0.1331 h, 75 ppm	162
0.1373 h, 300 ppm	2120
0.1374 h, 25 ppm	61.4
0.1383 h, 150 ppm	122
0.1969 h, 75 ppm	117
0.1973 h, 150 ppm	108
0.1979 h, 25 ppm	38.6
0.2044 h, 300 ppm	1740
0.2603 h, 150 ppm	92.9
0.2608 h, 75 ppm	83.7
0.261 h, 25 ppm	32.9
0.2757 h, 300 ppm	1350
0.3322 h, 75 ppm	62.5
0.3352 h, 300 ppm	1060
0.3356 h, 25 ppm	29.2
0.3396 h, 150 ppm	68
0.3946 h, 150 ppm	61.6
0.3984 h, 25 ppm	26.6
0.3984 h, 300 ppm	874
0.3991 h, 75 ppm	54.9
0.496 h, 25 ppm	25.4
0.4961 h, 150 ppm	60
0.508 h, 300 ppm	801
0.5085 h, 75 ppm	50.8
4 s, 75 ppm	340
13 s, 150 ppm	473
118 s, 25 ppm	126
132 s, 75 ppm	312
133 s, 150 ppm	291
137 s, 300 ppm	3090
232 s, 75 ppm	275
238 s, 25 ppm	78.9
238 s, 150 ppm	188
253 s, 300 ppm	2500

rat [1], dosed: 1,1-dichloroethylene, duration: 3 hr, Sprague-Dawley, during exposure
Details	concentration in blood [ng/mL]
-14 s, 25 ppm	184
-8 s, 300 ppm	4150
-2.956 h, 25 ppm	50.3
-2.956 h, 75 ppm	100
-2.954 h, 300 ppm	1030
-2.951 h, 150 ppm	83
-2.903 h, 25 ppm	67.4
-2.899 h, 75 ppm	139
-2.899 h, 150 ppm	154
-2.893 h, 300 ppm	1320
-2.861 h, 150 ppm	190
-2.854 h, 300 ppm	1490
-2.853 h, 75 ppm	170
-2.846 h, 25 ppm	92.7
-2.793 h, 25 ppm	128
-2.793 h, 300 ppm	1680
-2.792 h, 150 ppm	271
-2.787 h, 75 ppm	188
-2.729 h, 75 ppm	212
-2.727 h, 25 ppm	143
-2.727 h, 150 ppm	302
-2.727 h, 300 ppm	1840
-2.657 h, 150 ppm	325
-2.653 h, 25 ppm	149
-2.653 h, 300 ppm	1920
-2.652 h, 75 ppm	253
-2.583 h, 300 ppm	2080
-2.582 h, 75 ppm	263
-2.575 h, 25 ppm	143
-2.568 h, 150 ppm	371
-2.498 h, 25 ppm	155
-2.494 h, 300 ppm	2200
-2.492 h, 75 ppm	283
-2.49 h, 150 ppm	408
-2.396 h, 300 ppm	2250
-2.393 h, 25 ppm	162
-2.391 h, 75 ppm	301
-2.389 h, 150 ppm	421
-2.197 h, 75 ppm	333
-2.194 h, 25 ppm	162
-2.194 h, 150 ppm	424
-2.194 h, 300 ppm	2410
-1.996 h, 300 ppm	2600
-1.995 h, 25 ppm	166
-1.99 h, 75 ppm	335
-1.988 h, 150 ppm	461
-1.743 h, 300 ppm	2760
-1.742 h, 25 ppm	171
-1.741 h, 75 ppm	340
-1.738 h, 150 ppm	453
-1.5 h, 25 ppm	176
-1.497 h, 300 ppm	3050
-1.496 h, 75 ppm	346
-1.493 h, 150 ppm	463
-1.003 h, 300 ppm	3380
-1.002 h, 150 ppm	450
-0.9974 h, 25 ppm	172
-0.9966 h, 75 ppm	338
-0.5007 h, 300 ppm	3850
-0.4991 h, 150 ppm	466
-0.4977 h, 75 ppm	337
-0.4481 h, 25 ppm	182
